# Measurements taken from ChEMBL document CHEMBL4706565, “Anti-glioma effects of 2-aminothiophene-3-carboxamide derivatives, ANO1 channel blockers” (Eur J Med Chem, 2020).
# The source made the active and inactive calls. The calls are words filed in the database; no cut-off is given here.
# Columns and labels:
# U-251 [1] = assay: Inhibition of cell migration in human U251 cells incubated for 18 hrs by wound healing assay; assay type: functional, cell-based; conditions: dose 1-10 µM
# Method in brief: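 U251 monolayer, 2.0×10^5 cells/well, plated overnight, then scratched and washed with PBS. Incubated 18 h in complete medium with compound (1, 5 or 10 μM). Wound area imaged before and after incubation; migration ratio taken from migrated area. One-way ANOVA.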
# U-251 [2] = assay: Inhibition of anchorage-independent colony formation in human U251 cells at 100 uM incubated for 14 days by crystal violet staining based soft agar colony formation assay; assay type: functional; conditions: U-251, 336 h, time 14 day
# Method in brief: (§1)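 Soft agar assay: 2.0×10^3 U251 cells in complete medium with 0.3% agar over a 0.6% bottom agar layer. Treated with compounds at 1-100 μM for 14 days, 37 °C, 5% CO2. Colonies stained with crystal violet for 24 h, whole wells photographed and colonies counted against DMSO control; n = 3.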
# [3] = target: T1, Anoctamin-1 (Mus musculus) (UniProt Q8BHY3); assay: Inhibition of GFP-fused mouse ANO1 channel expressed in HEK293A cells assessed as inhibition of current amplitude at 10 uM at membrane potential of +80 mV by patch clamp electrophysiology assay; assay type: cell-based; conditions: HEK293-A
# T1 sequence (whole entry): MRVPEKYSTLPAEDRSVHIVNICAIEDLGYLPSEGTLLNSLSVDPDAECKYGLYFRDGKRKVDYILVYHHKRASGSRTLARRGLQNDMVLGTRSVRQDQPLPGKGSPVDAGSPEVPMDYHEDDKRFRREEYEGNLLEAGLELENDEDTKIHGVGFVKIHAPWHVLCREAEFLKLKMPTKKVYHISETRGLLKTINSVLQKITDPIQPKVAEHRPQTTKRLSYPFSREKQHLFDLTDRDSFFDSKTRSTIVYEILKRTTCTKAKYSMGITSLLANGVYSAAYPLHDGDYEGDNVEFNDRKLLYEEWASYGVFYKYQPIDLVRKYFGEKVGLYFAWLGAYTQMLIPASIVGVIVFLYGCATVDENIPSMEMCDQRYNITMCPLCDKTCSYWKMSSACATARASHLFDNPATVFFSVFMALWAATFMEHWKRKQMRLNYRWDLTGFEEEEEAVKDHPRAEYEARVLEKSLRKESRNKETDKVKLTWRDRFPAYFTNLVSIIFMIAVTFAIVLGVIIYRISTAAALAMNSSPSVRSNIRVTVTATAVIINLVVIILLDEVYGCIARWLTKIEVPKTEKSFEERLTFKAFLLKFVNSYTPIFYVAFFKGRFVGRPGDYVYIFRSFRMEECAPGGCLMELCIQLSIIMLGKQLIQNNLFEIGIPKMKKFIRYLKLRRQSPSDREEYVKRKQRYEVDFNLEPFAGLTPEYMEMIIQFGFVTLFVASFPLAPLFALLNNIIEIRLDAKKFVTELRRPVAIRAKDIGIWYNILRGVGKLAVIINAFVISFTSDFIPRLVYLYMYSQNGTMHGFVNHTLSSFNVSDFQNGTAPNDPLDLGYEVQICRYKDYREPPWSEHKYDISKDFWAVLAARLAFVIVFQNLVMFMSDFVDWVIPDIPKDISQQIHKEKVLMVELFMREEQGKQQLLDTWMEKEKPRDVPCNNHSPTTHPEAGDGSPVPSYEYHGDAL
# Method in brief: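 Whole-cell recording at room temperature in HEK293A cells transfected with GFP-mANO1, GFP-mANO2 or GFP-mTTYH1. 1 s ramps from +80 to -80 mV, holding potential -10 mV. For ANO1/ANO2: pipette CsCl 146 mM with Ca-EGTA-NMDG, pH 7.3; bath NaCl-based, pH 7.3. For TTYH1: Tris-aspartate pipette (pH 7.2) and Tris-HCl bath (pH 7.4), with […] and BaCl2 added to block K+ channels, and hypotonic (220 mOsm/kg) bath. Washout recordings assessed reversibility.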
# U-251 [4] = assay: Inhibition of anchorage-independent colony formation in human U251 cells incubated for 14 days by crystal violet staining based soft agar colony formation assay; assay type: functional, cell-based; conditions: dose 30-100 µM, time 14.0 day; method in brief: as §1
# U-251 [5] = assay: Inhibition of colony formation in human U251 cells incubated for 14 days by crystal violet dye based assay; assay type: functional, cell-based; conditions: dose 1-10 µM, time 14.0 day
# Method in brief: (§2)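 U251 cells, 1.0×10^3 per well, treated with compound (1, 3 or 10 μM) for 2 weeks at 37 °C, 5% CO2. Colonies stained 24 h with crystal violet in methanol/formaldehyde/PBS, washed, extracted with 10% acetic acid and read at A570 nm. Compared against DMSO control.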
# U-251 [6] = assay: Inhibition of colony formation in human U251 cells at 3 uM incubated for 14 days by crystal violet dye based assay; assay type: functional, cell-based; conditions: time 14.0 day; method in brief: as §2
# [7] = target: T2, Anoctamin-1 (Homo sapiens) (UniProt Q5XXA6); assay: Induction of ANO1 degradation in human U251 cells at 10 uM incubated for 24 hrs by western blot analysis; assay type: cell-based; conditions: U-251
# T2 sequence (whole entry): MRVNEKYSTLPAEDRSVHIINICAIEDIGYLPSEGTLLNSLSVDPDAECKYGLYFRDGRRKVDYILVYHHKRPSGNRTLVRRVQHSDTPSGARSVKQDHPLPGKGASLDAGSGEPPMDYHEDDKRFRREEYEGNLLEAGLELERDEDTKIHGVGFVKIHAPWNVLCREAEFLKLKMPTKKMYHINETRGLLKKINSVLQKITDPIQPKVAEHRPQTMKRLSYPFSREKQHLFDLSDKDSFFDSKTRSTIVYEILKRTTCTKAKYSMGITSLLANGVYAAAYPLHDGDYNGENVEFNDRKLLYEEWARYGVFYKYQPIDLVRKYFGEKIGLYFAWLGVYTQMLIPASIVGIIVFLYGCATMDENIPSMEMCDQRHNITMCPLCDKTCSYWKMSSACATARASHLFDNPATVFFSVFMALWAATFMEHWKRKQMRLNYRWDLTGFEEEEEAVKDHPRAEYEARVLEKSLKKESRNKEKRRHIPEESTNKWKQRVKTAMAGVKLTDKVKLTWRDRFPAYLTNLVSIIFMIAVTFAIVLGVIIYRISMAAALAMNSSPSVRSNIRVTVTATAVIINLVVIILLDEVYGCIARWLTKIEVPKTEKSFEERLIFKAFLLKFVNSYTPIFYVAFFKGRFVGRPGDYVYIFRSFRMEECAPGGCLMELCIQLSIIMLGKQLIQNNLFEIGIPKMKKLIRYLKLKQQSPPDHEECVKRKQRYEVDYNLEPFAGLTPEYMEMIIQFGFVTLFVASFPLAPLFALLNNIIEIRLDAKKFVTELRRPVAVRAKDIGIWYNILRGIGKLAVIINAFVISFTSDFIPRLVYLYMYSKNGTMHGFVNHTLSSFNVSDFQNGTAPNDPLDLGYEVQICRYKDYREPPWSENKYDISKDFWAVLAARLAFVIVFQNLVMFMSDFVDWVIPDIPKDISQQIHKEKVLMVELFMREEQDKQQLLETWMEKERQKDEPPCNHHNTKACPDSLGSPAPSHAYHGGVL
# Method in brief: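 U251 cells (5×10^5) treated with 10 μM inhibitor for 24 h. Alternatively, treated 6 h with 10 μM inhibitor, then MG132 (20 μM, a proteasome inhibitor) for a further 18 h. NP40 lysates immunoblotted for ANO1, β-actin as loading control; band densitometry.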
inhibition [3] [%],Activity [7],Compound,inhibition (U-251 [1]),inhibition at 100 µM (U-251 [2]) [%],inhibition (U-251 [4]),inhibition (U-251 [5]),inhibition (U-251 [6])
50.6,Active,CC(C)(C)C(=O)Nc1sc2c(c1C(N)=O)CCC(C(C)(C)C)C2 (centres undefined),Dose-dependent effect,95.7,Dose-dependent effect,Dose-dependent effect,Active
57.6,Active,NC(=O)c1c(NC(=S)NC(=O)c2ccc(Cl)cc2)sc2c1CCC2,Dose-dependent effect,88,Dose-dependent effect,Dose-dependent effect,Active
